# Rows were chosen to be rich in hits. Some 2.7% of all compounds tested hit in one or more screens of this group.
# SIRT5 inh = sirtuin-5 (human) deacylase inhibition. Purified SirT5, succinyl-peptide AMC, trypsin-coupled fluorescence. inhibition, % at 15 µM. hit rate 1.1% among 330,000. AID 652115; in the data active = inhibition above about 15%; inconclusive = no clear call, values can overlap the other calls
# Target sequence (Q9NXA8 whole entry, looked up): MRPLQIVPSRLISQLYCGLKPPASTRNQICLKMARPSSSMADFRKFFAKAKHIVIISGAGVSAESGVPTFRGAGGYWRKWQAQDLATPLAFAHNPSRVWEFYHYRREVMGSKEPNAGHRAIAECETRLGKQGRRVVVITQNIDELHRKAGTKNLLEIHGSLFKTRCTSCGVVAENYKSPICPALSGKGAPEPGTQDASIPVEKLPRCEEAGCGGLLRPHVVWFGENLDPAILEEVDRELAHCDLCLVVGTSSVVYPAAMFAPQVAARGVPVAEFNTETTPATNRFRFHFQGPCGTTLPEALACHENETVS
# MLL AF4-AF9 inh = MLL-AF4/AF9 protein interaction inhibition. inhibition, % at 10 µM. P42568. AlphaScreen, biotin-AF4 peptide binding to FLAG-AF9. hit rate 0.47% among 350,000;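 active = every replicate reaching a set inhibition limit, whatever the replicate mean, cut at about 25% in these data; inconclusive = mean inhibition reaches that limit but some replicates miss it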;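 also: 0% = plate neutral control median and 100% = total signal loss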
# S100A4 inh HTS = blocks human S100A4 binding to myosin IIA peptide; P26447; S100A4/TAMRA-MyoIIA peptide fluorescence polarization; inhibition, % at 10.7 µM; hit rate 0.14% among 360,000; AID 652163;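 active = mean inhibition of at least 70% across replicates, with every replicate also reaching that level; inconclusive = mean inhibition reaches 70% but some replicates fall short; inactive = mean inhibition below 70%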
# Target sequence (P26447 whole entry, looked up): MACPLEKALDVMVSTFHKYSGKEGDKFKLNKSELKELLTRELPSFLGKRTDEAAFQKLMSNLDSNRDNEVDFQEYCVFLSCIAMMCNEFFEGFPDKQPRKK
#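 System – human S100A4 monomer protein, biochemical binding assay · Buffer or medium – Calcium-containing HEPES buffer, pH 7.2 · Timing – 5 min between mix addition and reading · Also added – TAMRA-labelled myosin IIA heavy-chain peptide probe, 5 nM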
# CaV13 FRET inh = Disruptors of the CACNA1D IQ motif to Ca2+-dependent inactivation inhibitor domain association, primary screening, Förster resonance energy transfer in intact living …; inhibition, % at 12.3 µM; HEK cells, CFP/YFP FRET ICDI-IQ, plate reader, 10 min; percent FRET-ratio fall versus neutral wells; hit rate 0.098% among 340,000;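 active = mean replicate inhibition of at least 30% and at least 1% of replicates passing that level; inconclusive = only one of the two criteria is met; inactive = neither criterion is met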;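 also: 0% = median of the neutral control wells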
# DENV2 CPE rescue = DENV2-induced cell death inhibition | DENV2-infected cells, cytopathic effect rescue, plate reader | CPE inhibition, % at 9.99 µM | hit rate 1.7% among 350,000 | AID 651640; in the data active = CPE inhibition above about 20%, passing the limit was not always enough; inconclusive = no clear call, values can overlap the other calls; tested in BHK-21 cells;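 also: 0% = median of neutral control wells and 100% = median of positive control wells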
# * = called active by the depositor; ? = inconclusive; nt = no result given.
SMILES,SIRT5 inh,MLL AF4-AF9 inh,S100A4 inh HTS,CaV13 FRET inh,DENV2 CPE rescue
C[C@@H]1CN([C@@H](C)CO)S(=O)(=O)c2ccc(C#CC3CC3)cc2O[C@H]1CN(C)Cc1ccc(F)cc1,11,0,-17,nt,-5
CN(C)N=Nc1ccc(S(N)(=O)=O)cc1,-1,1,-8,-6,7
O=C(c1ccc(F)cc1)N1CC[C@@H]2[C@@H](CO)Nc3ccc(C#Cc4ccc(F)cc4)cc3[C@@H]21,nt,-16,nt,nt,-29
CN1CCN(C(=O)C[C@H]2CC[C@@H]3[C@@H](COc4ccc(NC(=O)C5CCCC5)cc4C(=O)N3C)O2)CC1,6,47*,5,nt,-3
O=C(C[C@H]1CC[C@H]2[C@@H](COC[C@H](O)CN2C(=O)Nc2ccccc2)O1)NCCc1ccncc1,0,-1,4,nt,53*
CCOc1ccc(N(CC(=O)Nc2ccc(OC)cc2)C2=NC3CS(=O)(=O)CC3S2)cc1 (configuration not stated),-3,4,-1,-5,-4
C[C@@H]1CN([C@H](C)CO)C(=O)c2cc(NC(=O)CCC(F)(F)F)ccc2O[C@@H](C)CCCCO[C@@H]1CN(C)Cc1ccc(C(F)(F)F)cc1,21*,1,1,nt,10
COc1ccc2c3c(n(C)c2c1)[C@H](CO)N(Cc1ccc(F)cc1)CC31CCN(CC2CCOCC2)CC1,2,0,0,nt,?
COc1cccc([C@@H]2CC=C(C(=O)O)[C@H](c3ccc(C)cc3)N2S(=O)(=O)c2ccc(C)cc2)c1,1,-1,2,-3,-5
C[C@@H]1CCCCO[C@@H](CN(C)Cc2ccc(Cl)c(Cl)c2)[C@H](C)CN([C@H](C)CO)C(=O)c2cc(NS(=O)(=O)c3ccc(Cl)cc3)ccc2O1,0,0,1,nt,13
C[C@@H]1CN([C@@H](C)CO)C(=O)c2cc(NS(=O)(=O)c3ccccc3)ccc2O[C@H]1CN(C)C(=O)Nc1cccc2ccccc12,-3,-2,-2,nt,27*
C[C@@H](O)C#Cc1ccc([C@@H]2[C@H]3CN(C(=O)c4cccc(F)c4)CCCCN3[C@H]2CO)cc1,23*,nt,nt,nt,-2
Cc1ccc(S(=O)(=O)NC(=O)C2(C)CCN2C(=O)Cc2cccs2)cc1 (configuration not stated),nt,-6,-4,-5,49*
COc1ccc(S(=O)(=O)Nc2ccc3c(c2)C(=O)N([C@H](C)CO)C[C@@H](C)[C@@H](CN(C)Cc2ccc(C(F)(F)F)cc2)OCCCC[C@@H](C)O3)cc1,15*,1,20,nt,-4
CCCNC(=O)N1CC2(C1)[C@H](c1ccccc1)[C@H](CO)N2Cc1ccc(F)cc1,-8,0,0,nt,6
C[C@H]1CN([C@@H](C)CO)C(=O)c2ccccc2-c2ccccc2CO[C@H]1CN(C)Cc1ccc(C(F)(F)F)cc1,8,3,1,nt,50*
NC(=O)c1ccsc1NC(=O)COC(=O)C1CCCN1C(=O)c1cccs1 (configuration not stated),nt,nt,nt,0,nt
Cc1cc(/C=N/Nc2ccc([N+](=O)[O-])cn2)c(C)n1-c1ccc(C(=O)O)cc1,32*,20,0,-4,-1
CCN1[C@@H]2c3ccc(-c4ccccc4)c(=O)n3C[C@H]1[C@H](CO)[C@H]2C(=O)NC1CCC1,-12,0,-26,nt,3
C[C@@H]1CN([C@@H](C)CO)S(=O)(=O)c2ccc(-c3cccc(F)c3)cc2O[C@H]1CN(C)C(=O)Nc1cc(F)ccc1F,5,0,3,nt,-9
CC(C)NC(=O)Nc1cccc2c1O[C@@H](CN(C)C(=O)Nc1ccc3c(c1)OCO3)[C@@H](C)CN([C@@H](C)CO)C2=O,10,-1,5,nt,3
COc1ccc(S(=O)(=O)Nc2ccc3c(c2)C(=O)N([C@@H](C)CO)C[C@H](C)[C@H](CN(C)Cc2ccncc2)O3)cc1,-4,-1,-1,nt,2
C[C@H](CO)N1C[C@H](C)[C@@H](CN(C)C(=O)Nc2cccc3ccccc23)OCCCC[C@H](C)Oc2ccc(NS(=O)(=O)c3ccc(F)cc3)cc2C1=O,13,1,-4,nt,39*
CCNC(=O)C[C@@H]1CC[C@H]2[C@@H](COC[C@H](O)CN2Cc2ccc(Cl)c(Cl)c2)O1,-1,-1,-1,nt,8
